Assay [1] relates to Escherichia coli. The assay can be described thus: Antibacterial activity determined against Escherichia coli. It is filed as functional. The essentials: (§1)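 Broth microdilution: an overnight-culture bacterial suspension was added to compound in 2.5% DMSO in water, giving a final inoculum of about 10^2–10^3 CFU/well. Plates were incubated 20–24 h at 37 °C, and growth relative to a no-compound control was read as A595. MIC was given as a range: complete inhibition at the upper concentration, viable cells at the lower.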

Assay [2] has as its system Staphylococcus aureus. Put plainly: Antibacterial activity determined against Staphylococcus aureus. It is filed as functional. A digest of the protocol: as §1
Assay [3] can be described thus: Inhibition of bacterial transcription/translation.
For a further assay, the system named is Candida albicans. The assay can be described thus: Antifungal activity determined against Candida albicans 10231. It is filed as functional. The essentials:
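Candida albicans: an overnight-culture yeast suspension was added to compound in 2.5% DMSO in water, giving a final inoculum of about 10^2–10^3 CFU/well. Plates were incubated 40–48 h at 25 °C, and growth versus a no-compound control was read as A595. MIC was given as a range: complete inhibition at the higher concentration, viable cells at the lower.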

Assay [4] deals with Enterococcus faecium. The assay can be described thus: Antibacterial activity determined against Enterococcus faecium ATCC 6569. Type of assay: functional. A digest of the protocol: as §1
Assay [5] deals with Enterococcus faecium. Put plainly: Antibacterial activity determined against Enterococcus faecium ATCC 882. Type of assay: functional. The essentials:
as §1

The test system of assay [6] is Escherichia coli. The assay can be described thus: Antibacterial activity determined against gram-negativeE. coli 25922. It is filed as functional. A digest of the protocol: as §1
Assay [7] has as its system Enterococcus faecalis. Put plainly: Antibacterial activity determined against Enterococcus faecalis ATCC 11823. Type of assay: functional. A digest of the protocol:
as §1

In assay [8] the test system is Enterococcus faecalis. The assay can be described thus: Antibacterial activity determined against Enterococcus faecalis ATCC 23241. It is filed as functional. The essentials:
as §1

The test system of assay [9] is Enterococcus faecalis. Put plainly: Antibacterial activity determined against Enterococcus faecalis ATCC 4200. Type of assay: functional. The essentials: as §1
Assay [10] relates to Enterococcus faecalis. The assay can be described thus: Antibacterial activity determined against Enterococcus faecalis ATCC 49757. It is filed as functional. A digest of the protocol:
as §1

Another assay concerns Enterococcus hirae. Put plainly: Antibacterial activity determined against gram-positive Enterococcus hirae 29212. Type of assay: functional. A digest of the protocol: as §1
In a further assay the test system is Klebsiella pneumoniae. Put plainly: Antibacterial activity determined against gram-negativeK. pneumoniae 13383. It is filed as functional. The essentials: as §1
Another assay has as its system Proteus vulgaris. The assay can be described thus: Antibacterial activity determined against gram-negativeP. vulgaris 8427. Type of assay: functional. A digest of the protocol:
as §1

The next assay concerns Pseudomonas aeruginosa. Put plainly: Antibacterial activity determined against gram-negativeP. aeruginosa 25416. Type of assay: functional. The essentials:
as §1

For assay [11], the system named is Staphylococcus aureus. Put plainly: Antibacterial activity determined against gram-positive Staphylococcus aureus 13709. Type of assay: functional. The essentials:
as §1

A further assay concerns Streptococcus pyogenes. The assay can be described thus: Antibacterial activity determined against gram-positive Streptococcus pyogenes 49399. It is filed as functional. A digest of the protocol: as §1
Another assay deals with Streptococcus pneumoniae. The assay can be described thus: Antibacterial activity determined against gram-positive Streptococcus pneumoniae 6303. Type of assay: functional. A digest of the protocol:
as §1

For assay [12], the system named is Enterococcus faecalis. Put plainly: Antibacterial activity determined against Enterococcus faecalis ATCC 828. Type of assay: functional. The essentials: as §1

≈ marks a conversion by molar mass, not a printed value.

On to `Clc1cc2nc(C3CCNCC3)n(Cc3ccc(CNCCc4cc5ccccc5[nH]4)cc3)c2cc1Cl`, for which the minimal inhibitory concentration (MIC) in the assay on Escherichia coli [1] and in the assay with Staphylococcus aureus [2] was 12 µM (≈ 6.39 µg/mL) throughout. In addition, in assay [3], the IC50 is greater than 100 µM.
As for `Clc1cc2nc(C3CCNCC3)n(Cc3ccc(CBr)cc3)c2cc1Cl`, the minimum inhibitory concentration (MIC) against Escherichia coli [1] and with Staphylococcus aureus [2] was greater than 100 µM throughout. For the same compound, the 50% inhibitory concentration (IC50) in assay [3] is greater than 100 µM.
Turning to `O=C1c2ccccc2C(=O)N1Cc1ccc(Cn2c(C3CCNCC3)nc3cc(Cl)c(Cl)cc32)cc1`, the MIC in the assay with Candida albicans was 50 µM (≈ 26 µg/mL); in the assay on Enterococcus faecium [4] it was 3 µM (≈ 1.56 µg/mL); in the assay on Enterococcus faecium [5], 6 µM (≈ 3.12 µg/mL); in the assay on Escherichia coli [1], 6 µM (≈ 3.12 µg/mL); with Escherichia coli [6], 6 µM (≈ 3.12 µg/mL); in the assay on Enterococcus faecalis [7], 3 µM (≈ 1.56 µg/mL). Further, the minimal inhibitory concentration (MIC) worked out at 6 µM (≈ 3.12 µg/mL) against Enterococcus faecalis [8]; 6 µM (≈ 3.12 µg/mL) in the assay with Enterococcus faecalis [9]; 6 µM (≈ 3.12 µg/mL) with Enterococcus faecalis [10]; 3 µM (≈ 1.56 µg/mL) with Enterococcus hirae; 25 µM (≈ 13 µg/mL) in the assay on Klebsiella pneumoniae; 25 µM (≈ 13 µg/mL) against Proteus vulgaris. The minimal inhibitory concentration (MIC) came to 12 µM (≈ 6.23 µg/mL) in the assay with Pseudomonas aeruginosa; 6 µM (≈ 3.12 µg/mL) in the assay with Staphylococcus aureus [2]; 6 µM (≈ 3.12 µg/mL) in the assay on Staphylococcus aureus [11]; 12 µM (≈ 6.23 µg/mL) in the assay with Streptococcus pyogenes; 6 µM (≈ 3.12 µg/mL) against Streptococcus pneumoniae; 6 µM (≈ 3.12 µg/mL) against Enterococcus faecalis [12]. The compound further returned a half-maximal inhibitory concentration (IC50) in assay [3] greater than 100 µM.
Take `NC[C@@H]1O[C@H](O[C@H]2[C@@H](O)[C@H](O[C@@H]3[C@@H](O)[C@H](N)C[C@H](N)[C@H]3O[C@H]3O[C@H](CO)[C@@H](O)[C@H](O)[C@H]3N)O[C@@H]2CO)[C@H](N)[C@@H](O)[C@@H]1O` [PAROMOMYCIN]: the figures for the MIC in the assay on Escherichia coli [1] and against Staphylococcus aureus [2] were 3 µM (≈ 1.85 µg/mL) and 1 µM (≈ 0.616 µg/mL), respectively. In [3], the IC50 was found to be 0.56 µM.
For `Clc1cc2nc(C3CCNCC3)n(Cc3cccnc3)c2cc1Cl` the same measures were 50 µM (≈ 18.1 µg/mL), 50 µM (≈ 18.1 µg/mL) and greater than 100 µM.
For `Clc1cc2nc(C3CCNCC3)n(Cc3ccc(CNC[C@@H]4CCCN4)cc3)c2cc1Cl` the same measures were 12 µM (≈ 5.67 µg/mL), 12 µM (≈ 5.67 µg/mL) and greater than 100 µM.
On to `CCCCCNCc1ccc(Cn2c(C3CCNCC3)nc3cc(Cl)c(Cl)cc32)cc1`, for which the minimal inhibitory concentration (MIC) with Candida albicans turned out to be 50 µM (≈ 23 µg/mL); against Enterococcus faecium [4], 3 µM (≈ 1.38 µg/mL); in the assay with Enterococcus faecium [5] it was 6 µM (≈ 2.76 µg/mL); against Escherichia coli [1], 12 µM (≈ 5.51 µg/mL); in the assay on Escherichia coli [6] it was 12 µM (≈ 5.51 µg/mL); in the assay with Enterococcus faecalis [7], 3 µM (≈ 1.38 µg/mL). Besides, the minimum inhibitory concentration (MIC) against Enterococcus faecalis [8] was found to be 6 µM (≈ 2.76 µg/mL); in the assay with Enterococcus faecalis [9] it was 6 µM (≈ 2.76 µg/mL); in the assay on Enterococcus faecalis [10], 6 µM (≈ 2.76 µg/mL); against Enterococcus hirae, 1 µM (≈ 0.459 µg/mL); against Klebsiella pneumoniae, 6 µM (≈ 2.76 µg/mL); against Proteus vulgaris it was 25 µM (≈ 11.5 µg/mL). Also, the minimal inhibitory concentration (MIC) with Pseudomonas aeruginosa stood at 25 µM (≈ 11.5 µg/mL); against Staphylococcus aureus [2] it was 6 µM (≈ 2.76 µg/mL); with Staphylococcus aureus [11], 6 µM (≈ 2.76 µg/mL); against Streptococcus pyogenes it was 3 µM (≈ 1.38 µg/mL); in the assay on Streptococcus pneumoniae, 12 µM (≈ 5.51 µg/mL); against Enterococcus faecalis [12], 6 µM (≈ 2.76 µg/mL). The IC50 in [3] is greater than 100 µM.
For the compound `NCCCCCCNCc1ccc(Cn2c(C3CCNCC3)nc3cc(Cl)c(Cl)cc32)cc1`, the MIC against Candida albicans was greater than 100 µM; with Escherichia coli [1] it was 12 µM (≈ 5.86 µg/mL); against Escherichia coli [6], 12 µM (≈ 5.86 µg/mL); in the assay on Enterococcus hirae, 1 µM (≈ 0.489 µg/mL); in the assay with Klebsiella pneumoniae, 12 µM (≈ 5.86 µg/mL); with Proteus vulgaris it was 25 µM (≈ 12.2 µg/mL). In addition, the minimum inhibitory concentration (MIC) is 25 µM (≈ 12.2 µg/mL) against Pseudomonas aeruginosa; 6 µM (≈ 2.93 µg/mL) in the assay on Staphylococcus aureus [2]; 6 µM (≈ 2.93 µg/mL) against Staphylococcus aureus [11]; 3 µM (≈ 1.47 µg/mL) in the assay on Streptococcus pyogenes; 12 µM (≈ 5.86 µg/mL) with Streptococcus pneumoniae. The half-inhibitory concentration (IC50) in assay [3] is greater than 100 µM.
For `Clc1cc2nc(C3CCNCC3)n(Cc3ccc(CNCCc4c[nH]cn4)cc3)c2cc1Cl`, the MIC against Candida albicans is greater than 100 µM; with Escherichia coli [1] it was 12 µM (≈ 5.8 µg/mL); with Escherichia coli [6], 12 µM (≈ 5.8 µg/mL); with Enterococcus hirae, 3 µM (≈ 1.45 µg/mL); with Klebsiella pneumoniae, 12 µM (≈ 5.8 µg/mL); against Proteus vulgaris it was 25 µM (≈ 12.1 µg/mL). The MIC worked out at 25 µM (≈ 12.1 µg/mL) in the assay with Pseudomonas aeruginosa; 6 µM (≈ 2.9 µg/mL) in the assay on Staphylococcus aureus [2]; 6 µM (≈ 2.9 µg/mL) in the assay with Staphylococcus aureus [11]; 6 µM (≈ 2.9 µg/mL) with Streptococcus pyogenes; 12 µM (≈ 5.8 µg/mL) in the assay with Streptococcus pneumoniae. The compound further showed a half-inhibitory concentration (IC50) in assay [3] of 25 µM.
`NCCCCCCCCNCc1ccc(Cn2c(C3CCNCC3)nc3cc(Cl)c(Cl)cc32)cc1`: the MIC with Candida albicans was greater than 100 µM; in the assay on Enterococcus faecium [4], 12 µM (≈ 6.2 µg/mL); in the assay with Escherichia coli [1], 6 µM (≈ 3.1 µg/mL); with Escherichia coli [6] it was 6 µM (≈ 3.1 µg/mL); against Enterococcus faecalis [7], 6 µM (≈ 3.1 µg/mL); in the assay with Enterococcus faecalis [9] it was 25 µM (≈ 12.9 µg/mL). The minimal inhibitory concentration (MIC) in the assay with Enterococcus faecalis [10] turned out to be 50 µM (≈ 25.8 µg/mL); in the assay on Enterococcus hirae, 1 µM (≈ 0.517 µg/mL); in the assay on Klebsiella pneumoniae it was 6 µM (≈ 3.1 µg/mL); in the assay with Proteus vulgaris, 12 µM (≈ 6.2 µg/mL); with Pseudomonas aeruginosa, 25 µM (≈ 12.9 µg/mL); in the assay on Staphylococcus aureus [2] it was 6 µM (≈ 3.1 µg/mL). Besides, the MIC with Staphylococcus aureus [11] was found to be 6 µM (≈ 3.1 µg/mL); in the assay with Streptococcus pyogenes, 3 µM (≈ 1.55 µg/mL); in the assay on Streptococcus pneumoniae it was 6 µM (≈ 3.1 µg/mL); in the assay on Enterococcus faecalis [12], 50 µM (≈ 25.8 µg/mL). In assay [3], this compound came in with an IC50 greater than 100 µM.

The values are drawn from ChEMBL document CHEMBL1136237, “2-piperidin-4-yl-benzimidazoles with broad spectrum antibacterial activities” (2003).
